Test results taken from ChEMBL document CHEMBL1123658, “1-(2-pyridinyl)piperazine derivatives with antianaphylactic, antibronchospastic, and mast cell stabilizing activities” (J Med Chem, 1987).

Key:
[1] = In vivo toxic effect was determined in mouse after intraperitoneal administration with 10% aqueous acacia gum; value ranges from 0.27-0.43; assay type: toxicity, organism-based; settings: ip
Outline: (§1)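 Female albino mice (20-30 g), 10 animals per dose, dosed intraperitoneally with compound in solution or suspension; compounds tested as salts unless noted. Mortality was recorded over 7 days.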

[2] = tested on: Rattus norvegicus; experiment: Rat PCA Test(50% inhibition of spot areas)in the female albino rats after ip administration in 10% aqueous acacia gum; Value ranges from (6-147).; settings: read-out: ID50 (the source's name)
[3] = tested on: Cavia porcellus; experiment: Antibronchospatic activity determined by histamine stimulated bronchospasm inhibition in guinea pigs after(i.v.) administration; assay type: functional, Bronchiole
Outline: (§2)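 Guinea pigs, Konzett–Rössler preparation. Bronchospasm was induced with histamine. Compound was given iv (1 mL/kg) 1 min before the agonist, dissolved in saline or saline with slight excess HCl or CH3SO3H (pH 3.5–4). Three doses were tested in duplicate, chosen to give 20–90% inhibition. ID75 was read graphically from log dose–response curves.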

[4] = tested on: Rattus norvegicus; experiment: Rat PCA Test(50% inhibition of spot areas)in the female albino rats after ip administration in 10% aqueous acacia gum; assay type: functional; settings: read-out: ID50 (the source's name)
Outline: (§3)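 Antiserum came from female rats given 1% egg albumin in 0.9% NaCl intramuscularly plus Haemophilus pertussis vaccine (2 × 10^10 organisms) intraperitoneally, and was collected 12 days later. Recipient rats (200-250 g) got it intradermally at a ventral site. After 24 h, groups of 10 received vehicle or compound ip. At 30 min they were challenged iv with 0.3% egg albumin plus 1% Evans blue. Blued skin areas were measured 30 min later.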

[5] = In vivo toxic effect was determined in mouse after intraperitoneal administration with 10% aqueous acacia gum; value ranges from 0.39-0.76; assay type: toxicity, organism-based; settings: ip; outline: as §1
[6] = tested on: Cavia porcellus; experiment: Antibronchospatic activity was determined by inhibition of histamine stimulated bronchospasm in guinea pigs after (iv) administration; assay type: functional, Bronchiole; outline: as §2
[7] = In vivo toxic effect was determined in mouse after intraperitoneal administration with 10% aqueous acacia gum; value ranges from (0.47-0.85); assay type: toxicity, organism-based; settings: ip; outline: as §1
[8] = tested on: Rattus norvegicus; experiment: Rat PCA Test(50% inhibition of spot areas)in the female albino rats after ip administration in 10% aqueous acacia gum; Value ranges from(26-134); assay type: functional; settings: read-out: ID50 (the source's name); outline: as §3
[9] = In vivo toxic effect was determined in mouse after intraperitoneal administration with 10% aqueous acacia gum; value ranges from 0.39-0.70; assay type: toxicity, organism-based; settings: ip; outline: as §1
[10] = tested on: Rattus norvegicus; experiment: Rat PCA Test(50% inhibition of spot areas)in the female albino rats after oral administration in 10% aqueous acacia gum; value ranges from 80-141; assay type: functional; settings: read-out: ID50 (the source's name)
Outline: (§4)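 Female rats (200-250 g) were passively sensitized by ventral intradermal anti-egg-albumin antiserum. This was raised in rats by intramuscular 1% egg albumin plus ip H. pertussis vaccine, with serum taken at 12 days. After 24 h, groups of 10 were dosed orally with compound or vehicle (10 mL/kg). At 60 min, iv challenge used 0.3% egg albumin with 1% Evans blue. Blued areas were measured after 30 min.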

[11] = tested on: Rattus norvegicus; experiment: Rat PCA Test(50% inhibition of spot areas)in the female albino rats after (ip) administration in 10% aqueous acacia gum; value ranges from 45-69; assay type: functional; settings: read-out: ID50 (the source's name)
Outline: (§5)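 Female albino rats (200–250 g) received intradermal ventral injections of rat anti-egg-albumin antiserum; donors were raised with egg albumin im plus H. pertussis ip, and serum was taken at 12 days. 24 h later, compound was given ip in 10% acacia gum (10 mL/kg), 10 rats/group. Challenge 30 min later was iv 0.3% egg albumin plus 1% Evans blue. Blued areas were measured 30 min after challenge.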

[12] = In vivo toxic effect was determined in mouse after intraperitoneal administration with 10% aqueous acacia gum; value ranges from 0.48-0.77; assay type: toxicity, organism-based; settings: ip; outline: as §1
[13] = In vivo toxic effect was determined in mouse after oral administration with 10% aqueous acacia gum; value ranges from 1.23-1.71; assay type: toxicity, organism-based
Outline: (§6)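 Female albino mice, 20-30 g. Compound given orally as solution or suspension in 10% aqueous acacia gum, 10 animals per dose. Deaths recorded over 7 days.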

[14] = tested on: Rattus norvegicus; experiment: Rat PCA Test(50% inhibition of spot areas)in the female albino rats after (ip) administration in 10% aqueous acacia gum; value ranges from 145-288; assay type: functional; settings: read-out: ID50 (the source's name); outline: as §5
[15] = In vivo toxic effect was determined in mouse after oral administration with 10% aqueous acacia gum; value ranges from 3.08-6.27; assay type: toxicity, organism-based; outline: as §6
[16] = tested on: Rattus norvegicus; experiment: Rat PCA Test(50% inhibition of spot areas)in the female albino rats after (ip) administration in 10% aqueous acacia gum; assay type: functional; settings: read-out: ID50 (the source's name); outline: as §5
[17] = In vivo toxicity in mouse after oral administration with 10% aqueous acacia gum; assay type: organism-based; outline: as §6
[18] = tested on: Rattus norvegicus; experiment: Inhibition of mast cell degranulation was assessed in female albino rats at a dose of 45 umol/kg iv; assay type: functional
[19] = tested on: Rattus norvegicus; experiment: Rat PCA Test(50% inhibition of spot areas)in the female albino rats after oral administration in 10% aqueous acacia gum; value ranges from 110-212; assay type: functional; settings: read-out: ID50 (the source's name); outline: as §4
[20] = tested on: Rattus norvegicus; experiment: Rat PCA Test(50% inhibition of spot areas)in the female albino rats after (ip) administration in 10% aqueous acacia gum; value ranges from 57-142; assay type: functional; settings: read-out: ID50 (the source's name); outline: as §5
[21] = tested on: Rattus norvegicus; experiment: Inhibition of mast cell degranulation was assessed in female albino rats at a dose of 65 umol/kg iv; assay type: functional
[22] = tested on: Rattus norvegicus; experiment: Rat PCA Test(50% inhibition of spot areas)in the female albino rats after oral administration in 10% aqueous acacia gum; value ranges from 184-369; assay type: functional; settings: read-out: ID50 (the source's name); outline: as §4
[23] = tested on: Rattus norvegicus; experiment: Rat PCA Test(50% inhibition of spot areas)in the female albino rats after (ip) administration in 10% aqueous acacia gum; value ranges from 99-415; assay type: functional; settings: read-out: ID50 (the source's name); outline: as §3
[24] = In vivo toxic effect was determined in mouse after intraperitoneal administration with 10% aqueous acacia gum; value ranges from 1.82-3.42; assay type: toxicity, organism-based; settings: ip; outline: as §1
[25] = tested on: Rattus norvegicus; experiment: Rat PCA Test(50% inhibition of spot areas)in the female albino rats after oral administration in 10% aqueous acacia gum; value ranges from 161-222; assay type: functional; settings: read-out: ID50 (the source's name); outline: as §4
[26] = tested on: Rattus norvegicus; experiment: Rat PCA Test(50% inhibition of spot areas)in the female albino rats after (ip) administration in 10% aqueous acacia gum; value ranges from 128-203; assay type: functional; settings: read-out: ID50 (the source's name); outline: as §5
[27] = tested on: Mus musculus; experiment: In vivo toxic effect was determined in mouse after intraperitoneal administration with 10% aqueous acacia gum; NA means poorly absorbed; assay type: toxicity, organism-based; settings: ip; outline: as §1
[28] = In vivo toxic effect was determined in mouse after oral administration with 10% aqueous acacia gum; value ranges from 4.50-5.90; assay type: toxicity, organism-based; outline: as §6
[29] = tested on: Rattus norvegicus; experiment: Inhibition of mast cell degranulation was assessed in female albino rats at a dose of 50 umol/kg iv; assay type: functional

`Cc1c(C)c([N+](=O)[O-])c(C)c(C)c1C(=O)NCCN1CCN(c2ccccn2)CC1.Cl.Cl` showed an LD50 [1] of 320 µmol/kg and an ED50 [2] of 30 µmol/kg.
`Cc1cc(N)cc(C)c1C(=O)NCCN1CCN(c2ccccn2)CC1.Cl` gave an ID75 [3] of 5.27 µM/kg, an ED50 [4] of over 167 µmol/kg and an LD50 [5] of 550 µmol/kg.
Work on `CCCCOc1cc(C(=O)NCCN2CCN(c3ccccn3)CC2)c2ccccc2n1.Cl.Cl` yielded an ID75 [6] of 8.15 µM/kg, an ED50 [4] of over 175 µmol/kg and an LD50 [7] of 540 µmol/kg.
`Cc1cc([N+](=O)[O-])cc(C)c1C(=O)NCCN1CCN(c2ccccn2)CC1.Cl.Cl` showed an ID75 [3] of 4.6 µM/kg, an ED50 [8] of 78 µmol/kg and an LD50 [9] of 530 µmol/kg.
For `COc1cccc(N2CCN(CCC(=O)Nc3ccc(N)cc3)CC2)n1.Cl.Cl`, the ID75 [3] was 0.4 µM/kg, the ED50 [10] was 106 µmol/kg and the ED50 [11] was 56 µmol/kg. It also gave an LD50 [12] of 530 µmol/kg and an LD50 [13] of 1600 µmol/kg.
With `COc1cccc(N2CCN(CCC(=O)Nc3ccc([N+](=O)[O-])cc3)CC2)n1.Cl` the ID75 [3] was 0.16 µM/kg, the ED50 [14] was 204 µmol/kg and the LD50 [15] was 4390 µmol/kg.
For `COc1cccc(N2CCN(CCC(=O)Nc3ccccc3[N+](=O)[O-])CC2)n1.Cl`, the ID75 [3] was 0.52 µM/kg, the ED50 [16] was over 237 µmol/kg and the LD50 [17] was over 7100 µmol/kg.
With `CC(=O)Nc1ccc(NC(=O)CCN2CCN(c3ccccn3)CC2)cc1.Cl.Cl` the inhibition in vivo at 45 µmol/kg [18] was 29%, the ID75 [3] was 0.97 µM/kg and the ED50 [19] was 153 µmol/kg. The ED50 [20] was 90 µmol/kg and the LD50 [17] was over 6810 µmol/kg.
Compound `Cl.Cl.NC(=O)CCN1CCN(c2ccccn2)CC1` has an inhibition in vivo at 65 µmol/kg [21] of 23%, an ID75 [3] of 2.47 µM/kg and an ED50 [22] of 260 µmol/kg. The ED50 [23] was 203 µmol/kg and the LD50 [24] was 2440 µmol/kg.
Compound `Cl.Cl.O=C(CCN1CCN(c2ccccn2)CC1)Nc1ccc(O)cc1` has an ID75 [3] of 0.49 µM/kg, an ED50 [25] of 189 µmol/kg and an ED50 [26] of 161 µmol/kg. The LD50 [27] was “Not Active”, the LD50 [28] was 5200 µmol/kg and the inhibition in vivo at 50 µmol/kg [29] was 64%.
